The values below come from PMC6034508 (Inorganic chemistry, 2018).

The test system of assay [1] is DU-145 cells. Nature of the assay: Confocal imaging of intracellular fluorescence. In kind it is cell-based. The following applies: DU-145, CLIK-148 50 μM for 24 h before 7 (30 μM). The essentials:
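Live DU-145 cells are grown 48 h in 35 mm dishes (DMEM, 10% FBS, 37 °C, 5% CO2), then given 30 μM test compound or DMSO vehicle for 2 h, washed thrice and imaged in PBS. In the inhibition arm, cells receive 50 μM CLIK-148 for 24 h first. Confocal imaging uses 405 nm excitation, 501–740 nm emission and 1.5 μm z-stacks, with four biological replicates at 20×. Thresholded fluorescence per image is divided by manual cell count.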

The target in assay [2] is T1, CTSL (Homo sapiens, UniProt P07711). The settings on record: literature value; ref [47]; cited from earlier work.
In assay [3] the target is CTSB (Homo sapiens, UniProt P07858). Nature of the assay: Cathepsin B inhibition, progress curve assay with Z-Arg-Arg-AMC. Type of assay: biochemical. The essentials:
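Buffer is 0.4 M acetate, pH 5.5, with 5 mM EDTA, 0.01% Triton X-100, DTT 10 mM and <1% DMSO, at 25 °C. Test compound is run at 1 nM to 100 μM. Enzyme is added last, and free AMC release is followed at once over 15 min. Progress curves are fitted to obtain kinact and Ki. CA-074 is the positive control. Values are means of three independent experiments ± SD.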

Assay [4] has as its target CTSS (Homo sapiens, UniProt P25774). The experiment in a line: Cathepsin S inhibition, progress curve assay with Z-Val-Val-Arg-AMC. Type of assay: biochemical. The essentials: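 Buffer is 50 mM phosphate, pH 6.5, with 2.5 mM EDTA, DTT 8 mM and <1% DMSO, at 25 °C. Test compound is run at 1–20 μM. […] Results are averages of three independent experiments, errors as standard deviations.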

Assay [5] deals with T1, CTSL. Nature of the assay: Cathepsin L inhibition, progress curve assay with Z-Phe-Arg-AMC. In kind it is biochemical.

T1 sequence (P07711 114-333): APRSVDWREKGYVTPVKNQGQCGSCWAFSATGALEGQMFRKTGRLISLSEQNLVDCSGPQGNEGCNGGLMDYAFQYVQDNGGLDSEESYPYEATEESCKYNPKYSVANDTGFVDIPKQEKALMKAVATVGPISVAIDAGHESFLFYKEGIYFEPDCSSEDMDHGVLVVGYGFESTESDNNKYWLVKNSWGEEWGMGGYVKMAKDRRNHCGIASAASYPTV
CTSS, sequence (P25774 115-331): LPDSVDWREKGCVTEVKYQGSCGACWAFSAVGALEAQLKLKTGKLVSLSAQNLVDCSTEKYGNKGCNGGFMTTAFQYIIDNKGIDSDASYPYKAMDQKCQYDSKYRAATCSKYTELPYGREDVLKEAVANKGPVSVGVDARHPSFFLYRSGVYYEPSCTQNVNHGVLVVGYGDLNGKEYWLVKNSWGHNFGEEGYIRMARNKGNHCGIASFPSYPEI

Regarding `CN(C)C(=O)[C@H](Cc1ccccc1)NC(=O)[C@H]1O[C@@H]1C(=O)NCCc1ccccn1` [CLIK-148, reference compound], the “Decrease of intracellular fluorescence intensity of 7” value in assay [1] is “over 50%”. Moreover, the “CTSL kinact/Ki” value in assay [2] was 11000 ± 3000 M⁻¹ s⁻¹.
As usually defined, the Ki is a measure of affinity in units of concentration, obtained from inhibition or displacement. One may read the kinact as the maximal first-order rate at which the target is inactivated. Take `CN(C)C(=O)C(Cc1ccccc1)NC(=O)[C@H]1O[C@@H]1C(=O)NCCCNC(=O)c1ccc(-c2ccccn2)nc1` (stereo partly drawn) [Compound 2, (2S,3S)-N^2-(3-([2,2′-Bipyridine]-5-carboxamido)-propyl)-N^3-(1-(dimethylamino)-1-oxo-3-phenylpropan-2-yl)-oxirane-2,3-dicarboxamide]: the Ki amounted to 296 ± 8 µM in assay [3], 3 ± 0.8 µM in assay [4] and 0.74 ± 0.05 µM in assay [5]. The kinact/KI is 9 M⁻¹ s⁻¹ in assay [3] (pH 5.5, read-out: CTSB kinact/Ki); 5300 ± 200 M⁻¹ s⁻¹ in assay [4] (pH 6.5, read-out: CTSS kinact/Ki); 42300 ± 4100 M⁻¹ s⁻¹ in assay [5] (pH 5.5, read-out: CTSL kinact/Ki). Besides, in assay [5] (CTSL over CTSS), the “kinact/Ki ratio CTSL/CTSS (selectivity)” value is 8. Moreover, the kinact in assay [5] (read-out: CTSL kinact (rate of irreversible inactivation)) came to 0.031 ± 0.002 s⁻¹. Further, the “Fold enhancement of CTSL kinact/Ki relative to free inhibitor 1” value in assay [5] (relative to 1) is listed as “roughly 3 fold”.
`O=S(=O)([O-])C(F)(F)F.[C-]#[O+].[C-]#[O+].[C-]#[O+].[Re+].c1ccncc1.c1cnc2c(c1)ccc1cccnc12` [[Re(phen)(CO)3(pyridine)](OTf), reference compound]: the “CTSL inhibition, in words” value in assay [5] (at concentrations up to 100 μM) is given as “no inhibition”.
